In series [1] the target is Insulin-like growth factor 1 receptor (Homo sapiens, UniProt P08069). In words: Inhibition of human recombinant IGF1R.
Series [2] deals with Protein kinase C eta type (Homo sapiens, UniProt P24723). In words: Inhibition of PKCeta by SPA.
The nature of series [3]: Inhibition of human recombinant PKA.
The target in series [4] is Vascular endothelial growth factor receptor 3 (Homo sapiens, UniProt P35916). In words: Inhibition of human recombinant Flt4.
Series [5] deals with Tyrosine-protein kinase ZAP-70 (Homo sapiens, UniProt P43403). In words: Inhibition of human recombinant ZAP70.
Series [6] addresses Protein kinase C delta type (Homo sapiens, UniProt Q05655). In words: Inhibition of PKCdelta by SPA.
The target in series [7] is Vascular endothelial growth factor receptor 2 (Homo sapiens, UniProt P35968). In words: Inhibition of human recombinant KDR.
Series [8] in a line: Clearance in OFA rat at 5 mg/kg, iv. The class given is ADME, organism-based. More on the design: dose 5 mg/kg, route intravenous. As to conditions: in vivo. The gist of the method:
(§1)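 Rats dosed either 5 mg/kg iv in 75% saline (0.9%)-25% PEG400 or 20 mg/kg po in 75% water-25% PEG400. OFA or Lewis rats were used depending on the compound. Values are averages of three animals. AUC is extrapolated to infinity. Oral bioavailability (F) comes from the po and iv exposures.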

The nature of series [9]: AUC (0 to infinity) in OFA rat at 20 mg/kg, po. More on the design: dose 20 mg/kg, route oral, time infinity. The following applies: plasma. The class given is ADME, organism-based. The procedure, abridged:
as §1

In series [10] the target is Cyclin-dependent kinase 2/cyclin A (Homo sapiens, UniProt P24941). In words: Inhibition of human recombinant CDK2/cyclin A. The class given is protein-complex assay.
Another series concerns the target Focal adhesion kinase 1 (Homo sapiens, UniProt Q05397). In words: Inhibition of human recombinant FAK.
For series [11], the target named is Protein kinase C theta type (Homo sapiens, UniProt Q04759). In words: Inhibition of PKCtheta by SPA.
Series [12] has as its target Mitogen-activated protein kinase 14 (Homo sapiens, UniProt Q16539). In words: Inhibition of human recombinant p38alpha.
Series [13] deals with Mitogen-activated protein kinase 9 (Homo sapiens, UniProt P45984). In words: Inhibition of human recombinant JNK2.
Series [14] in a line: cells. As to conditions: Homo sapiens, Jurkat.
Series [15] is described as follows: cells. The following applies: Homo sapiens, Splenocyte.

By IC50 is commonly meant the concentration needed to halve the response being measured. One may read the clearance as the volume of plasma or blood freed of the substance per unit of time. Read a high clearance as efficient removal. What is called AUC(0-inf) is the area under the concentration-time curve extrapolated to infinity. A higher AUC(0-inf) goes with more exposure.

Sequence of Mitogen-activated protein kinase 14 (Q16539 whole entry): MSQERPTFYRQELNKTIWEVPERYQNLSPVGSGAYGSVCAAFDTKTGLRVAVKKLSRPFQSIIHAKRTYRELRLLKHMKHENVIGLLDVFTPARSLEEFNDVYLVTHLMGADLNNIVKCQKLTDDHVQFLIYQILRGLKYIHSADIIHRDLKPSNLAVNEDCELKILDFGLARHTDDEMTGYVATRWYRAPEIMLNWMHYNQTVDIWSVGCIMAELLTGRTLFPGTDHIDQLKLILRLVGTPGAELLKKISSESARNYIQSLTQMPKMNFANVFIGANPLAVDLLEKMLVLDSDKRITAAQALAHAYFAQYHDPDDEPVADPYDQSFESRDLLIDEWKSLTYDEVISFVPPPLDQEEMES
Sequence of Vascular endothelial growth factor receptor 2 (P35968 whole entry): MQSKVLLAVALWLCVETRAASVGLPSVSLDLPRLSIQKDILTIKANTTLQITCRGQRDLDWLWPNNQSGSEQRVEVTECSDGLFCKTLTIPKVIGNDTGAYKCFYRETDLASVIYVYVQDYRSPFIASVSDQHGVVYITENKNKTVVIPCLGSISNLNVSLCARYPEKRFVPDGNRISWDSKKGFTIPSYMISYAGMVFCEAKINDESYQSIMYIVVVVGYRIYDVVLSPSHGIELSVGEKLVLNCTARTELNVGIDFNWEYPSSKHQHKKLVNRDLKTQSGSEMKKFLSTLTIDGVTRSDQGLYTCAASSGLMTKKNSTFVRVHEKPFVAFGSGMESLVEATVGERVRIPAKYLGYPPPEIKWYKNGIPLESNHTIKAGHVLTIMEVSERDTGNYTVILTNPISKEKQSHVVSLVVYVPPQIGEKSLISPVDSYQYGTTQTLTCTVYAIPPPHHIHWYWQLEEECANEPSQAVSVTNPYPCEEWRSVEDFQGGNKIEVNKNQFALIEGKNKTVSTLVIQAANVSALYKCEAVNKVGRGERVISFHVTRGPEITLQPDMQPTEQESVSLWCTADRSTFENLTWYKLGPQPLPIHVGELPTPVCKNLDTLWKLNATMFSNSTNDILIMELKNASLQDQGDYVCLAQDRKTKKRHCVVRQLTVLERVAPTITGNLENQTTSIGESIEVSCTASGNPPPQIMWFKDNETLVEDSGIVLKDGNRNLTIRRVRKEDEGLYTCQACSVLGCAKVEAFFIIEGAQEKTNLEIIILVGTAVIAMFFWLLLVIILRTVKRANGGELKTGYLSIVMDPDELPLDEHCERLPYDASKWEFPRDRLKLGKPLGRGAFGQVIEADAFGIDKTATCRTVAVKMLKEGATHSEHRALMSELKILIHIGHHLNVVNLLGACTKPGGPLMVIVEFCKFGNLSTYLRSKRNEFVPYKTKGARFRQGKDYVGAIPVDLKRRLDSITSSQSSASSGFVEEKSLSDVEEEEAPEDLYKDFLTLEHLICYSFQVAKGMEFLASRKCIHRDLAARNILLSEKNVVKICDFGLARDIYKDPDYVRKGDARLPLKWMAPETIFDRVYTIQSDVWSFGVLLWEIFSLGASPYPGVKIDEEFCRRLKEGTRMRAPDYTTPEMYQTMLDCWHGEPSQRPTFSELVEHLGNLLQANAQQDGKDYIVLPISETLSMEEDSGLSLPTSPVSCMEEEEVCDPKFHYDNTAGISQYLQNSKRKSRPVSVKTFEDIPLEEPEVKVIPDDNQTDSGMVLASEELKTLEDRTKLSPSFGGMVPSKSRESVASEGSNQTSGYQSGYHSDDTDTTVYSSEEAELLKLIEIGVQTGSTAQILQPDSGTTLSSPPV
Sequence of Vascular endothelial growth factor receptor 3 (P35916 whole entry): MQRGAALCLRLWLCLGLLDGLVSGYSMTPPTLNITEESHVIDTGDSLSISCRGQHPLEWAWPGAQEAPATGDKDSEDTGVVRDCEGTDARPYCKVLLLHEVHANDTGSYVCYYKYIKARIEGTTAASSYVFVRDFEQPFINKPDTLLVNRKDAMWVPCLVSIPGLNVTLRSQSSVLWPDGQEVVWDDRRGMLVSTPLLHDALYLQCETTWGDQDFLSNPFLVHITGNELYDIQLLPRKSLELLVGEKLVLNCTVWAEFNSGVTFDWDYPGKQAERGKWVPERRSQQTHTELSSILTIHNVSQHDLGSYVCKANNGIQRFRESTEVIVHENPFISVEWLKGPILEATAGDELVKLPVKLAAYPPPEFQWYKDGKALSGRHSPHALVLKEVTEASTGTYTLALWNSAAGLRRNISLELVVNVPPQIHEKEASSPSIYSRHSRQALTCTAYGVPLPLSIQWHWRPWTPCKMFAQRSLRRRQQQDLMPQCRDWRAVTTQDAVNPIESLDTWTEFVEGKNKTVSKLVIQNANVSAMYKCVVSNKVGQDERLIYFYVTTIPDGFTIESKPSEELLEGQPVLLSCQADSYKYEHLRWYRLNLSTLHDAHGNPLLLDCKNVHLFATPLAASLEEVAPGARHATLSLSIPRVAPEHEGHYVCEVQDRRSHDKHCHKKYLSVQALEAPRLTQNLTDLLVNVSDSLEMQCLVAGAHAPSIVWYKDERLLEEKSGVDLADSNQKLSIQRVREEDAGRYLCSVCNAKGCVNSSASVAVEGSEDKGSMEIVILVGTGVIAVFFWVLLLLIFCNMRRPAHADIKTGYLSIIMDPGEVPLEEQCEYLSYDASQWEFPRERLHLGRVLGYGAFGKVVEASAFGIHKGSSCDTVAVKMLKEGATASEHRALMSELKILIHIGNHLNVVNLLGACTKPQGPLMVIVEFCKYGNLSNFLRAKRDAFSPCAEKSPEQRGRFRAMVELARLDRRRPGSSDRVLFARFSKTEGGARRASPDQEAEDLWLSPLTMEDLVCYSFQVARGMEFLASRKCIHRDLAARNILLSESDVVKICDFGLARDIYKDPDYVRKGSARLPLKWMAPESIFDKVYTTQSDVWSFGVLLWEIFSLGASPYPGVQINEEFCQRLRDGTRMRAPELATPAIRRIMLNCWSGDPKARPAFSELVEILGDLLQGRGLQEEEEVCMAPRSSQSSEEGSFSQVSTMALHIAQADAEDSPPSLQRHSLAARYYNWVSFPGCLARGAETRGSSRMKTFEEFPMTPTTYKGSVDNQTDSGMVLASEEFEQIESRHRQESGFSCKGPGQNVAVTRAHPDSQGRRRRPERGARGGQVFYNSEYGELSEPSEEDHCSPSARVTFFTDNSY
Sequence of Protein kinase C delta type (Q05655 whole entry): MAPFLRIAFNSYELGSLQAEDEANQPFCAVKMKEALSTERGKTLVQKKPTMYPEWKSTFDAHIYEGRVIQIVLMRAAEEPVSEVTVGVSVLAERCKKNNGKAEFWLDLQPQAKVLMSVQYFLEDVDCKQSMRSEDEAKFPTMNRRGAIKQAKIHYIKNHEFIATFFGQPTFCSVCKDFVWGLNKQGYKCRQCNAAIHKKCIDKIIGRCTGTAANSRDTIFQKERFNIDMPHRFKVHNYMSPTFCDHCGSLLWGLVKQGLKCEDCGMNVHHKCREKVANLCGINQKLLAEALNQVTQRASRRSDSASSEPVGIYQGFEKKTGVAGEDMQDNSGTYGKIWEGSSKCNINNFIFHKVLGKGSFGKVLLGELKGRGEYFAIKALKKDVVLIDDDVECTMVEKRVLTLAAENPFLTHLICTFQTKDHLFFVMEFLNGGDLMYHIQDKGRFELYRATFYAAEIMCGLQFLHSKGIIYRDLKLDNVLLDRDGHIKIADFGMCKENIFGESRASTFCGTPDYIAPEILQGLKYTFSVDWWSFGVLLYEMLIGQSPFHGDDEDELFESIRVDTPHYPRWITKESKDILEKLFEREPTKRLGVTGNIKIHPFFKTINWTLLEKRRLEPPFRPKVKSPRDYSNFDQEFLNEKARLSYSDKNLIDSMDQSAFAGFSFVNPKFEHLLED
Sequence of Tyrosine-protein kinase ZAP-70 (P43403 whole entry): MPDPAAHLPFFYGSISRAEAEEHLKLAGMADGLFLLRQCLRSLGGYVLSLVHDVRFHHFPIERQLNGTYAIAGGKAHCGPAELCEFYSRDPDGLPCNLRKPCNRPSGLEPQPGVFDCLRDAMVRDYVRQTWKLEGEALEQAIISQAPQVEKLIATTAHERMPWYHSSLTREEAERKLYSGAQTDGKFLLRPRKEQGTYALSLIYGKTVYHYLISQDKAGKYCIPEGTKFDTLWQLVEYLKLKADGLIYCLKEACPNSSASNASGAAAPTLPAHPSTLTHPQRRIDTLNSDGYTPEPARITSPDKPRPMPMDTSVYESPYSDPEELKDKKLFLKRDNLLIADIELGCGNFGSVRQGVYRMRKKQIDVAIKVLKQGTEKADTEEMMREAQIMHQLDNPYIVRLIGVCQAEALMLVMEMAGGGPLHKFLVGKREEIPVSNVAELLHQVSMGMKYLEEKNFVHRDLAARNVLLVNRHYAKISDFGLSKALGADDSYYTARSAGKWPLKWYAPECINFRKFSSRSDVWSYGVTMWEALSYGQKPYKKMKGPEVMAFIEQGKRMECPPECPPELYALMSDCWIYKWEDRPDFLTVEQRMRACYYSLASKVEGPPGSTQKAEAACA
Sequence of Mitogen-activated protein kinase 9 (P45984 whole entry): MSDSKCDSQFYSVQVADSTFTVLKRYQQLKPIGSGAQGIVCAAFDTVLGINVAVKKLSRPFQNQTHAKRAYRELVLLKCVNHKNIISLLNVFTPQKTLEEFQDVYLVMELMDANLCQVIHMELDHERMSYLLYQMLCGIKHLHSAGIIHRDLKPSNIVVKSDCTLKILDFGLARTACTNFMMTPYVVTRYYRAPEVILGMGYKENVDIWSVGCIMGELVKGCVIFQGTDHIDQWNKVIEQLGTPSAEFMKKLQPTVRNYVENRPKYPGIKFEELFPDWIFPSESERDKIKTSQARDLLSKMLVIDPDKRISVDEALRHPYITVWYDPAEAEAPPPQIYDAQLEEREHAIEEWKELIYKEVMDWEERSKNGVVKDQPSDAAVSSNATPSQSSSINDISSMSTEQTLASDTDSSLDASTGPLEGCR

With `CN1CCN(c2nc(C3=C(c4c[nH]c5ccccc45)C(=O)NC3=O)c3ccccc3n2)CC1` [SOTRASTAURIN], the concentration for half-maximal inhibition (IC50) in series [1] was over 10000 nM; in [2], 6.1 nM; in [3] it was 3400 nM; in series [4], 4600 nM; in series [5], over 10000 nM; in series [6], 1.3 nM. In addition, the IC50 in series [7] is 3900 nM; in series [10], 2300 nM; on Focal adhesion kinase 1, 8300 nM; in [11], 1 nM; in [12], over 10000 nM; in series [13] it was over 10000 nM. Also, the IC50 in the series “cells [14]” came out at 54 nM; in “cells [15]”, 34 nM. In addition, the clearance in series [8] is 51.2 mL/min/kg. This molecule also displayed an AUC(0-inf) in series [9] of 2210 ng·h/mL.
